The text below walks through data of ChEMBL document CHEMBL1156381, “Cacofurans A and B, new furanoditerpenes from a marine sponge” (J Nat Prod, 2001).

The subject of one assay is P388. The assay can be described thus: Cytotoxicity against mouse P388 cells. It counts as functional, cell-based.
The subject of a further assay is K562. Description: Cytotoxicity against human K562 cells. It counts as functional, cell-based.
Assay [1] in a line: Cytotoxicity against rat NBT2 cells assessed as cell survival at 10 ug/mL after 16 hrs by phase contrast microscope. The conditions noted are these: NBT2, 16 h, read-out: Activity. It counts as functional. In a few lines:
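Rat bladder epithelial carcinoma NBT-II cells were exposed to 10 μg/mL test agent. Phase contrast images of control and treated cells were recorded after 16 h on an image-based high content imaging workstation.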

The next assay concerns NBT2. The assay can be described thus: Disruption of actin cytoskeleton in rat NBT2 cells at 10 ug/mL after 16 hrs by TMR-phalloidin imaging analysis. It counts as functional, cell-based. The gist of the method:
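NBT-II rat bladder epithelial carcinoma cells were treated at 10 μg/mL. Cells were then permeabilized and stained with TMR-phalloidin to image the actin cytoskeleton, with control cells for comparison.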

Assay [2] can be described thus: Toxicity in sea urchin egg assessed as inhibition of development of fertilized egg by light microscopy. The arrangement: species or system Tripneustes gratilla. The gist of the method: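 Eggs and sperm were collected from mature Tripneustes gratilla specimens for the fertilized-egg development assay.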
Another assay deals with Escherichia coli. The assay can be described thus: Antibacterial activity against Escherichia coli. It counts as functional, organism-based.
The test system of another assay is Bacillus cereus. The assay can be described thus: Antibacterial activity against Bacillus cereus. It counts as functional, organism-based.
The subject of a further assay is Staphylococcus aureus. The assay can be described thus: Antibacterial activity against methicillin-resistant Staphylococcus aureus. In kind it is functional, organism-based.

In brackets after ≈: the same amount, converted by molar mass. Activity calls are given as the source filed them. The calls are words filed in the database; no cut-off is given here.

Take `CC(=O)O[C@@H](Cc1ccoc1)[C@@H]1[C@@]23CCCC(C)(C)[C@@H]2CC[C@]1(C)OC3` [CACOFURAN A]: the values for the IC50 (in the assay with P388; in the assay with K562; in assay [2]) were greater than 1 µg/mL, greater than 1 µg/mL and 0.5 µg/mL (≈ 1.39 µM), respectively. Besides, in assay [1], the viability at 10 µg/mL was determined as 50%. Also, in the assay on NBT2, the outcome was Active. Besides, the outcome with Escherichia coli, in the assay with Bacillus cereus and in the assay with Staphylococcus aureus was inactive.

Turning to `CC1(C)CCC[C@@]23CO[C@@](C)(CC[C@@H]12)[C@@H]3[C@@H](O)Cc1ccoc1` [CACOFURAN B], the half-inhibitory concentration (IC50) is greater than 1 µg/mL with P388, greater than 1 µg/mL in the assay on K562 and 5 µg/mL (≈ 15.7 µM) in assay [2]. Also, in assay [1], the viability at 10 µg/mL came to 50%. For the same compound, the result in the assay with NBT2 was Active. For the same compound, the result in the assay with Escherichia coli, in the assay on Bacillus cereus and in the assay with Staphylococcus aureus was inactive.

As usually defined, the IC50 is the point on the concentration scale where inhibition reaches its midpoint.
